Data on nine molecules can be found in ChEMBL document CHEMBL2407071, “Exploring 4-substituted-2-thiazolylhydrazones from 2-, 3-, and 4-acetylpyridine as selective and reversible hMAO-B inhibitors” (Eur J Med Chem, 2013).

As usually defined, the IC50 is the concentration at which inhibition is half-maximal.

Data set [1] addresses T1, Amine oxidase [flavin-containing] B (Homo sapiens, UniProt P27338).
T1 sequence (P27338 whole entry): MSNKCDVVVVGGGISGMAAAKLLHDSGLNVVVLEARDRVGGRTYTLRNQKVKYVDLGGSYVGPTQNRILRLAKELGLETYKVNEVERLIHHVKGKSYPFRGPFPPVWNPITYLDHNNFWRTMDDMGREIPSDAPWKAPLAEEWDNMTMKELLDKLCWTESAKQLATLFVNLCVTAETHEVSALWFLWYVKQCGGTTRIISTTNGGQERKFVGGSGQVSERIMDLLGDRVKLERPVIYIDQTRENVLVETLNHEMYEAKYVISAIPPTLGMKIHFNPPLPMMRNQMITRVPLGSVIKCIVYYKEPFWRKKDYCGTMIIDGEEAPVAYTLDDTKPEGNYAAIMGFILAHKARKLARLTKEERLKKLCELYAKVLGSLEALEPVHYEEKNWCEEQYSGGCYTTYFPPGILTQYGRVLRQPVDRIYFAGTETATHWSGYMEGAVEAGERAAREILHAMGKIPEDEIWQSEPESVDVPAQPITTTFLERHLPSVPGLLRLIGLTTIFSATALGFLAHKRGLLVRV
In words: Inhibition of recombinant human MAO-B assessed as oxidation of kynuramine to 4-hydroxyquinoline after 20 mins by spectrofluorometric analysis. Put shortly: (§1)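 Enzyme from insect-cell microsomes expressing recombinant human MAO-A or MAO-B, at 0.0075 mg protein/mL, in 100 mM potassium phosphate pH 7.4 made isotonic with 20.2 mM KCl, with 4% DMSO. Kynuramine was 45 µM for MAO-A and 30 µM for MAO-B. Inhibitor range 0-100 µM, six log-spaced concentrations. Incubated 20 min at 37 °C, stopped with 2N NaOH and centrifuged. 4-Hydroxyquinoline read by fluorescence (ex 310/em 400 nm) against a calibration curve. One-site competition fit; three experiments, mean ± SD.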

Data set [2] addresses T2, Amine oxidase [flavin-containing] A (Homo sapiens, UniProt P21397).
T2 sequence (P21397 whole entry): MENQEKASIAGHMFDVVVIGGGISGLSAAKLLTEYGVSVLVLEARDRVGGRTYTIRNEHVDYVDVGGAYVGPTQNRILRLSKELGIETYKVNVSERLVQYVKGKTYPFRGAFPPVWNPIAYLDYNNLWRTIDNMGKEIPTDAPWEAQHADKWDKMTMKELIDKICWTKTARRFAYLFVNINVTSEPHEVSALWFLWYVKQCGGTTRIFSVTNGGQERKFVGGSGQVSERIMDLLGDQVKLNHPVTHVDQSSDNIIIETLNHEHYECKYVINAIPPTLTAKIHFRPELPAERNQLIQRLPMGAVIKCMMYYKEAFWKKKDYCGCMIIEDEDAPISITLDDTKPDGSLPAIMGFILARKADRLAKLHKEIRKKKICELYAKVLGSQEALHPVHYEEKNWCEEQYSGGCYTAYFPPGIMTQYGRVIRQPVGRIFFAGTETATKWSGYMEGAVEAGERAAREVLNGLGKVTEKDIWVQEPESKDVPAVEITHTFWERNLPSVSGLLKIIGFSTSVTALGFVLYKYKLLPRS
Briefly: Inhibition of recombinant human MAO-A assessed as oxidation of kynuramine to 4-hydroxyquinoline after 20 mins by spectrofluorometric analysis. Put shortly: as §1

For data set [3], the target named is T1, Amine oxidase [flavin-containing] B. Briefly: Reversible inhibition of recombinant human MAO-B assessed as oxidation of kynuramine to 4-hydroxyquinoline at IC50 to 2 times IC50 up to 60 mins by spectrofluorometric analysis. The conditions noted are these: 1 h.
Data set [4] has the same target. Briefly: Competitive inhibition of recombinant human MAO-B using kynuramine as substrate by Lineweaver-Burk plot analysis.
Data set [5] shares this target. In words: Mixed type inhibition of recombinant human MAO-B using kynuramine as substrate by Lineweaver-Burk plot analysis.

For the molecule `C/C(=N\Nc1nc(C)cs1)c1cccnc1`, the IC50 in data set [1] (read-out: IC50) came to 13.6 µM; in data set [2] (read-out: IC50), 6.91 µM.

As to `C/C(=N/Nc1nc(C)cs1)c1ccncc1`, the IC50 result in data set [1] and in data set [2] was “Not Active” each time.

As for `CCOC(=O)c1csc(N/N=C(\C)c2ccncc2)n1`, the “inhibition (INH)” value in data set [3] and in data set [4] was “Active” throughout. In addition, the IC50 in data set [1] (read-out: IC50) worked out at 0.127 µM; in data set [2] (read-out: IC50), 6.63 µM.

With `CCOC(=O)c1csc(N/N=C(\C)c2cccnc2)n1`, the “inhibition (INH)” value in data set [3] and in data set [5] was “Active” in each case. Also, the concentration for half-maximal inhibition (IC50) in data set [1] (read-out: IC50) amounted to 0.0722 µM; in data set [2] (read-out: IC50), 6.57 µM.

Regarding `C/C(=N\Nc1nc(-c2ccccc2)cs1)c1ccccn1`, the IC50 in data set [1] (read-out: IC50) worked out at 3.84 µM; in data set [2] (read-out: IC50) it was 16.6 µM.

With `C/C(=N\Nc1nc(-c2ccccc2)cs1)c1cccnc1`, the IC50 in data set [1] (read-out: IC50) is 0.944 µM; in data set [2] (read-out: IC50) it was 21.3 µM.

`CCOC(=O)c1csc(N/N=C(\C)c2ccccn2)n1`: the IC50 result in data set [1] and in data set [2] was “Not Active” in each case.

As for `C/C(=N/Nc1nc(-c2ccccc2)cs1)c1ccncc1`, the “inhibition (INH)” value in data set [3] and in data set [4] was “Active” in each case. The IC50 in data set [1] (read-out: IC50) was found to be 0.013 µM; in data set [2] (read-out: IC50) it was 2.67 µM.

For the molecule `C/C(=N\Nc1nc(C)cs1)c1ccccn1`, the IC50 entry in data set [1] and in data set [2] was “Not Active” throughout.
